In brackets after ≈: the same amount, converted by molar mass. Activity calls are given as the source filed them. The rule behind the calls is not given here.
Experiments:
[1] = tested on: Candida albicans; experiment: Antifungal activity against Candida albicans assessed as zone of inhibition at 100 ug/ml by agar well diffusion method; format: functional; conditions: for zone of inhibition at 100 µg/mL: read-out: IZ
How it was run: (§1)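 For the agar well diffusion screen, samples at 100 µg/mL were made from a stock of 10 mg in 1 mL EtOH diluted 1:1 (v/v) with Mueller-Hinton medium. The zone of inhibition was scored as 5–10 mm poor, 10–15 moderate, 15–20 good and 20–25 very good. Gentamycin and nystatin were the reference drugs. Strains were confirmed at the University of Botswana microbiology laboratory.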

[2] = tested on: Staphylococcus aureus; experiment: Antimicrobial activity against Staphylococcus aureus ATCC 25923 by agar well diffusion method; format: functional
[3] = tested on: Escherichia coli; experiment: Antimicrobial activity against Escherichia coli ATCC 8739 by agar well diffusion method; format: functional
[4] = tested on: Pseudomonas aeruginosa; experiment: Antimicrobial activity against Pseudomonas aeruginosa NCIMB 8295 by agar well diffusion method; format: functional
[5] = tested on: Bacillus subtilis; experiment: Antimicrobial activity against Bacillus subtilis NCIB 3610 by agar well diffusion method; format: functional; conditions: subsp. subtilis str. NCIB 3610
[6] = tested on: Candida albicans; experiment: Antifungal activity against Candida albicans by agar well diffusion method; format: functional
[7] = Antioxidant activity assessed as DPPH radical scavenging activity after 30 mins by spectrophotometry; format: physicochemical
How it was run: (§2)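 DPPH (0.51 mM in methanol) was mixed 1:1 by volume with the compound at several concentrations (100, 50, 25 … µg/mL range). Absorbance was read against a control, and % inhibition = (A0−As)/A0 ×100. Readings were taken at 30 min and 3 h, with ascorbic acid as the reference. Triplicate measurements.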

[8] = Antioxidant activity assessed as DPPH radical scavenging activity after 3 hrs by spectrophotometry; format: physicochemical; how it was run: as §2
[9] = Metal chelating activity of the compound assessed as formation of iron complex after 20 mins by spectrophotometry; format: physicochemical
How it was run: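 Fe2+ chelation was measured by disruption of the o-phenanthroline–Fe2+ complex. O-phenanthroline (0.05% in methanol) and FeCl2 (0.1%) were mixed with the sample at various concentrations and held at room temperature for 20 min, then read at 510 nm. EDTA was the standard chelator. % chelation = (Acontrol−Asample)/Acontrol ×100, and IC50 came from plots of % chelation versus concentration. Triplicates.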

[10] = tested on: Staphylococcus aureus; experiment: Antimicrobial activity against Staphylococcus aureus ATCC 25923 assessed as zone of inhibition at 100 ug/ml by agar well diffusion method; format: functional; conditions: for zone of inhibition at 100 µg/mL: read-out: IZ; how it was run: as §1
[11] = tested on: Escherichia coli; experiment: Antimicrobial activity against Escherichia coli ATCC 8739 assessed as zone of inhibition at 100 ug/ml by agar well diffusion method; format: functional; conditions: for zone of inhibition at 100 µg/mL: read-out: IZ; how it was run: as §1
[12] = tested on: Pseudomonas aeruginosa; experiment: Antimicrobial activity against Pseudomonas aeruginosa NCIMB 8295 assessed as zone of inhibition at 100 ug/ml by agar well diffusion method; format: functional; conditions: for zone of inhibition at 100 µg/mL: read-out: IZ; how it was run: as §1
[13] = tested on: Bacillus subtilis; experiment: Antimicrobial activity against Bacillus subtilis NCIB 3610 assessed as zone of inhibition at 100 ug/ml by agar well diffusion method; format: functional; conditions: for zone of inhibition at 100 µg/mL: subsp. subtilis str. NCIB 3610, read-out: IZ; for Activity: subsp. subtilis str. NCIB 3610; how it was run: as §1

Compound | zone of inhibition at 100 µg/mL [1] | MIC [2] | MIC [3] | MIC [4] | MIC [5] | MIC [6] | IC50 [7] | IC50 [8] | IC50 [9] | Activity [10] | Activity [11] | Activity [12] | zone of inhibition at 100 µg/mL [13] | Activity [1] | Activity [13] | zone of inhibition at 100 µg/mL [10] | zone of inhibition at 100 µg/mL [11] | zone of inhibition at 100 µg/mL [12]
CCOC(=O)C1C(=O)C=C(c2ccc(O)cc2)CC1c1cccc([N+](=O)[O-])c1 (stereo not drawn) | 13 mm | inactive | inactive | inactive | 2.5 µg/mL (≈ 6.56 µM) | 2.5 µg/mL (≈ 6.56 µM) | 175 µg/mL (≈ 459 µM) | 86.67 µg/mL (≈ 227 µM) | 1014 µg/mL (≈ 2660 µM) | inactive | inactive | inactive | 12 mm | – | – | – | – | –
COc1ccc(C2=CC3=NOC(=O)C3C(c3cccc([N+](=O)[O-])c3)C2)cc1 (stereo not drawn) | – | inactive | inactive | inactive | 2.5 µg/mL (≈ 6.86 µM) | inactive | 258.75 µg/mL (≈ 710 µM) | 118.69 µg/mL (≈ 326 µM) | 704.31 µg/mL (≈ 1930 µM) | inactive | inactive | inactive | 12 mm | inactive | – | – | – | –
CCOC(=O)C1C(=O)C=C(c2ccc(OC)cc2OC)CC1c1cccc([N+](=O)[O-])c1 (stereo not drawn) | – | inactive | inactive | inactive | inactive | inactive | 195.65 µg/mL (≈ 460 µM) | 95.43 µg/mL (≈ 224 µM) | 1006.67 µg/mL (≈ 2370 µM) | inactive | inactive | inactive | – | inactive | inactive | – | – | –
O=C1NN=C2C=C(c3ccccc3)CC(c3cccc([N+](=O)[O-])c3)C12 (stereo not drawn) | – | 2.5 µg/mL (≈ 7.5 µM) | inactive | inactive | 2.5 µg/mL (≈ 7.5 µM) | inactive | 98.53 µg/mL (≈ 296 µM) | 59.5 µg/mL (≈ 178 µM) | 93.04 µg/mL (≈ 279 µM) | – | inactive | inactive | 13 mm | inactive | – | 12 mm | – | –
O=C(/C=C/c1cccc([N+](=O)[O-])c1)c1ccc(O)cc1 | – | – | – | – | – | – | 92.75 µg/mL (≈ 344 µM) | 40.67 µg/mL (≈ 151 µM) | 84.09 µg/mL (≈ 312 µM) | – | – | – | – | – | – | – | – | –
GENTAMICIN | – | < 0.02 µg/mL | < 0.02 µg/mL | < 0.02 µg/mL | < 0.02 µg/mL | – | – | – | – | – | – | – | – | – | – | – | – | –
CCOC(=O)C1C(=O)C=C(c2ccccc2)CC1c1cccc([N+](=O)[O-])c1 (stereo not drawn) | – | inactive | inactive | inactive | inactive | inactive | 165.21 µg/mL (≈ 452 µM) | 143.6 µg/mL (≈ 393 µM) | 1028.57 µg/mL (≈ 2820 µM) | inactive | inactive | inactive | – | inactive | inactive | – | – | –
CCOC(=O)C1C(=O)C=C(c2cccs2)CC1c1cccc([N+](=O)[O-])c1 (stereo not drawn) | 8 mm | inactive | inactive | inactive | 2.5 µg/mL (≈ 6.73 µM) | 2.5 µg/mL (≈ 6.73 µM) | 208.95 µg/mL (≈ 563 µM) | 133.66 µg/mL (≈ 360 µM) | 1030.56 µg/mL (≈ 2770 µM) | inactive | inactive | inactive | 12 mm | – | – | – | – | –
CCOC(=O)C1C(=O)C=C(c2ccc(Br)cc2)CC1c1cccc([N+](=O)[O-])c1 (stereo not drawn) | – | inactive | inactive | inactive | inactive | inactive | 409.1 µg/mL (≈ 921 µM) | 409.1 µg/mL (≈ 921 µM) | 1148.57 µg/mL (≈ 2590 µM) | inactive | inactive | inactive | – | inactive | inactive | – | – | –
O=C1O[C@H]([C@@H](O)CO)C(O)=C1O [ASCORBIC ACID] | – | – | – | – | – | – | 37.78 µg/mL (≈ 215 µM) | 25.26 µg/mL (≈ 143 µM) | – | – | – | – | – | – | – | – | – | –
O=C1ON=C2C=C(c3ccc(Br)cc3)CC(c3cccc([N+](=O)[O-])c3)C12 (stereo not drawn) | 9 mm | inactive | inactive | inactive | inactive | 2.5 µg/mL (≈ 6.05 µM) | 305.01 µg/mL (≈ 738 µM) | 218.75 µg/mL (≈ 529 µM) | 816.48 µg/mL (≈ 1980 µM) | inactive | inactive | inactive | – | – | inactive | – | – | –
COc1ccc(C2=CC3=NNC(=O)C3C(c3cccc([N+](=O)[O-])c3)C2)cc1 (stereo not drawn) | – | inactive | inactive | inactive | 2.5 µg/mL (≈ 6.88 µM) | inactive | 86.74 µg/mL (≈ 239 µM) | 38.38 µg/mL (≈ 106 µM) | 85.58 µg/mL (≈ 236 µM) | inactive | inactive | inactive | 11 mm | inactive | – | – | – | –
COc1ccc(C2=CC3=NNC(=O)C3C(c3cccc([N+](=O)[O-])c3)C2)c(OC)c1 (stereo not drawn) | – | inactive | inactive | inactive | 2.5 µg/mL (≈ 6.35 µM) | inactive | 88.75 µg/mL (≈ 226 µM) | 39.67 µg/mL (≈ 101 µM) | 84.39 µg/mL (≈ 215 µM) | inactive | inactive | inactive | 9 mm | inactive | – | – | – | –
O=C(O)CN(CCN(CC(=O)O)CC(=O)O)CC(=O)O [EDETIC ACID] | – | – | – | – | – | – | – | – | 50.98 µg/mL (≈ 174 µM) | – | – | – | – | – | – | – | – | –
O=C1ON=C2C=C(c3cccs3)CC(c3cccc([N+](=O)[O-])c3)C12 (stereo not drawn) | 15 mm | 2.5 µg/mL (≈ 7.35 µM) | 2.5 µg/mL (≈ 7.35 µM) | 2.5 µg/mL (≈ 7.35 µM) | 1.25 µg/mL (≈ 3.67 µM) | 1.25 µg/mL (≈ 3.67 µM) | 309.29 µg/mL (≈ 909 µM) | 197.78 µg/mL (≈ 581 µM) | 675.67 µg/mL (≈ 1990 µM) | – | – | – | 14 mm | – | – | 12 mm | 13 mm | 11 mm
NYSTATIN | – | – | – | – | – | < 0.02 µg/mL | – | – | – | – | – | – | – | – | – | – | – | –
O=C1ON=C2C=C(c3ccccc3)CC(c3cccc([N+](=O)[O-])c3)C12 (stereo not drawn) | 10 mm | inactive | inactive | 2.5 µg/mL (≈ 7.48 µM) | inactive | 2.5 µg/mL (≈ 7.48 µM) | 312.28 µg/mL (≈ 934 µM) | 215.71 µg/mL (≈ 645 µM) | 750.45 µg/mL (≈ 2240 µM) | inactive | inactive | – | – | – | inactive | – | – | 11 mm
COc1ccc(C(=O)/C=C/c2cccc([N+](=O)[O-])c2)cc1 | – | – | – | – | – | – | 135.27 µg/mL (≈ 478 µM) | 92.46 µg/mL (≈ 326 µM) | 97.32 µg/mL (≈ 344 µM) | – | – | – | – | – | – | – | – | –
O=C1NN=C2C=C(c3cccs3)CC(c3cccc([N+](=O)[O-])c3)C12 (stereo not drawn) | 23 mm | 2.5 µg/mL (≈ 7.37 µM) | 2.5 µg/mL (≈ 7.37 µM) | 2.5 µg/mL (≈ 7.37 µM) | 0.313 µg/mL (≈ 0.922 µM) | 0.313 µg/mL (≈ 0.922 µM) | 100.61 µg/mL (≈ 296 µM) | 63.78 µg/mL (≈ 188 µM) | 86.96 µg/mL (≈ 256 µM) | – | – | – | 22 mm | – | – | 9 mm | 11 mm | 10 mm
O=C(/C=C/c1cccc([N+](=O)[O-])c1)c1ccc(Br)cc1 | – | – | – | – | – | – | 170 µg/mL (≈ 512 µM) | 122.8 µg/mL (≈ 370 µM) | 202.56 µg/mL (≈ 610 µM) | – | – | – | – | – | – | – | – | –
O=C(/C=C/c1cccc([N+](=O)[O-])c1)c1cccs1 | – | – | – | – | – | – | 112.29 µg/mL (≈ 433 µM) | 90.73 µg/mL (≈ 350 µM) | 1029.41 µg/mL (≈ 3970 µM) | – | – | – | – | – | – | – | – | –
O=C1ON=C2C=C(c3ccc(O)cc3)CC(c3cccc([N+](=O)[O-])c3)C12 (stereo not drawn) | 10 mm | 2.5 µg/mL (≈ 7.14 µM) | 2.5 µg/mL (≈ 7.14 µM) | inactive | inactive | 2.5 µg/mL (≈ 7.14 µM) | 202.15 µg/mL (≈ 577 µM) | 118.69 µg/mL (≈ 339 µM) | 360.98 µg/mL (≈ 1030 µM) | – | – | inactive | – | – | inactive | 10 mm | 10 mm | –
COc1ccc(C(=O)/C=C/c2cccc([N+](=O)[O-])c2)c(OC)c1 | – | – | – | – | – | – | 133.57 µg/mL (≈ 426 µM) | 96.22 µg/mL (≈ 307 µM) | 95.13 µg/mL (≈ 304 µM) | – | – | – | – | – | – | – | – | –
O=C(/C=C/c1cccc([N+](=O)[O-])c1)c1ccccc1 | – | – | – | – | – | – | 165.21 µg/mL (≈ 652 µM) | 112.5 µg/mL (≈ 444 µM) | 104.76 µg/mL (≈ 414 µM) | – | – | – | – | – | – | – | – | –

Source: ChEMBL document CHEMBL3351380, “Antioxidant and antimicrobial studies on fused-ring pyrazolones and isoxazolones” (Bioorg Med Chem, 2014)
